Results: article PMC4267758 (Journal of molecular biology, 2014)
Like-named read-outs stand apart in the source and are kept apart here. Where no end group is shown, it is not given here. The star is where a group is joined. MTSL = methane thiosulphonate spin label, CC1(C)C=C(CS*)C(C)(C)N1[O]

B1: Pyk2 focal adhesion-targeting (Pyk2-FAT) domain (domain or fragment, human, UniProt Q14289 871-1005, looked up)
chain: ANLDRTDDLVYLNVMELVRAVLELKNELCQLPPEGYVVVVKNVGLTLRKLIGSVDDLLPSLPSSSRTEIEGTQKLLNKDLAELINKMRLAQQNAVTSLSEECKRQMLTASHTLAVDAKNLLDAVDQAKVLANLAH
B4: paxillin^133–290 (LD2–LD4 region of chicken paxillin) (domain or fragment, UniProt P49024 133-290, looked up)
chain: MTSTSLGSNLSELDRLLLELNAVQHNPPSGFSADEVSRSPSLPNVTGPHYVIPESSSSAGGKAAPPTKEKPKRNGGRGIEDVRPSVESLLDELESSVPSPVPAITVSQGEVSSPQRVNASQQQTRISASSATRELDELMASLSDFKFMAQGKAGGSSS

How the values were obtained:
Pyk2-FAT [1] = assay: Isothermal titration calorimetry; format: binding, human; settings: for binding to Pyk2-FAT (qualitative, ITC): 20 mM MES, pH 6.2, 25°C
Summary of the method: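 Human Pyk2 FAT domain (residues 871–1005) with an N-terminal His6 tag, expressed in E. coli BL21(DE3) and purified by Ni-affinity then gel filtration. The cell held 10 μM protein in 20 mM MES, pH 6.2. The syringe held chicken paxillin LD-motif peptides (100 μM) or the His-tagged paxillin 133–290 fragment (50 μM). Solutions degassed; 2 μl injections, 120 s apart, at 25°C. Ligand-into-buffer heats subtracted. Fits used one-site or two-site sequential models. Run in duplicate.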

Pyk2-FAT [2] = assay: NMR titration / chemical shift perturbation of 15N-labeled Pyk2-FAT; format: binding, human; settings: 15N-HSQC/TROSY titration, Pyk2-FAT:ligand 1:0.2 to 1:2, 20 mM MES, pH 6.2, 305K
Summary of the method: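 15N-labeled Pyk2-FAT (400–500 μM in 20 mM MES, pH 6.2) titrated at 305 K with chicken LD peptides at protein:peptide ratios of 1:0.2 to 1:2. Peptide stocks were in dialysis buffer, pH readjusted to 6.2. 15N-HSQC spectra recorded at 600/800 MHz. Weighted shift Δav = [(ΔH² + (ΔN/5)²)/2]^1/2. For PRE, MTSL-labeled peptides were added at 1:0.2 and Iox/Ired taken after ascorbate reduction.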

Pyk2-FAT [3] = assay: Steady-state 1H-15N heteronuclear NOE; parameters: species or system human; settings: 600 MHz, 305 K; relative to free Pyk2-FAT, loop regions
Summary of the method: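 Steady-state 1H-15N heteronuclear NOE was measured at 600 MHz, 305 K on 15N-labelled Pyk2-FAT, free and bound to LD-motif peptide. Protein was at 400–500 μM in 20 mM MES pH 6.2. NOE values were taken as peak-intensity ratios of 1H-saturated to unsaturated spectra.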

FAK-FAT = settings: cited from earlier work
[4] = system: FAT-like domain from G-protein-coupled receptor kinase-interacting protein 1 (GIT1); settings: ref [41]; cited from earlier work
Pyk2-FAT [5] = assay: H/D exchange NMR of Pyk2-FAT complexes; parameters: species or system human; settings: H/D exchange in D2O, fast 15N-HSQC, up to 10 h
Summary of the method: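 15N-labelled Pyk2-FAT complexes (400–500 μM, 20 mM MES pH 6.2) were lyophilized and rehydrated in D2O. FAST 1H-15N HSQC spectra were recorded at intervals up to 10 h at 305 K. HSQC spectra in H2O before and after exchange checked structural integrity.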

Pyk2-FAT [6] = assay: Sedimentation equilibrium AUC; format: binding, human; settings: AUC-SE; for Kd: two site hetero-association model (A+B+B↔ABB), 1:2 Pyk2-FAT to peptide, 20 mM MES, pH 6.2, 4 °C, Monte Carlo error, 500 iterations, confidence level 0.68
Summary of the method: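 Sedimentation equilibrium at 4 °C in 20 mM MES, 50 mM NaCl, pH 6.2. Rotor speeds 18.4, 26.9 and 46k rpm, equilibrium reached at 30, 26 and 18 h. Loading 35–96 μM. Absorbance read at 280 and 230 nm, 0.001 cm radial steps, 20 replicates per point. Global least-squares fit across speeds to the A+B+B↔ABB model.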

[7] = biological target: B4; assay: ITC
[8] = biological target: B4; assay: AUC
[9] = Sedimentation velocity AUC; format: physicochemical; settings: for percentage protein amount in c(s) peak: 20 °C, 50,000 rpm; for f/f0 (weight-average frictional ratio): best-fit from c(s) distribution, 20 °C
Summary of the method: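 Sedimentation velocity at 50,000 rpm and 20°C in 20 mM MES, pH 6.2, with or without 50 mM NaCl. Partial specific volumes calculated from sequence. Rayleigh interference scans taken every 1.0 min over 10 h. Data fitted to a c(s) distribution model. The s-value is the ordinate maximum of each c(s) peak; percentage protein amount is reported per peak.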

[10] = biological target: B1; assay: ITC
Pyk2-FAT [11] = assay: Reverse NMR titration: unlabeled Pyk2-FAT added to 15N-labeled paxillin ligand; format: binding, human; settings: 1H-15N HSQC/TROSY, ratios up to 1:2, 20 mM MES, pH 6.2
Summary of the method: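 Unlabelled Pyk2-FAT was titrated into a 15N-labelled ligand in 20 mM MES pH 6.2, with 15N-1H HSQC spectra at 600/800 MHz and 305 K. Ligands were an expressed chicken paxillin 139–163 peptide or His-tagged chicken paxillin 133–290. […] Ratios were 1:0.2–1:2.0.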

[12] = biological target: B1; assay: AUC
[13] = biological target: B1; assay: NMR paramagnetic relaxation enhancement

LD3: paxillin derived peptide LD3 (chicken paxillin; residues 217–237), chemically synthesized (SVESLLDELESSVPSPVPAIT)
binding to Pyk2-FAT (qualitative, ITC) (Pyk2-FAT [1]): very weak compared to LD2 and LD4 peptides

LD4: paxillin derived peptide LD4 (chicken paxillin; residues 262–278), chemically synthesized (SATRELDELMASLSDFK)
binding sites / site preference on Pyk2-FAT by NMR (Pyk2-FAT [2]): H2/H3 is the stronger binding site | steady-state 1H-15N NOE of Pyk2-FAT amides upon ligand binding (Pyk2-FAT [3]): significantly increased relative to free Pyk2-FAT | preferred binding site on FAK-FAT (FAK-FAT; ref [39] (b5), [39], [40]): binds to the H2/H3 site | LD4 binding to the FAK FAT H1/H4 site (FAK-FAT; ref [40]): defective | binding site on GIT1 FAT-like domain [4]: located exclusively at the H1/H4 surface | amide H/D exchange protection of Pyk2-FAT in complex (Pyk2-FAT [5]): residues from H2/H3 and H1/H4 were protected even after 10 hrs | global free energy difference between first and second sites (ΔGAB and ΔGABB) (Pyk2-FAT [6]; 1:2 stoichiometry, two-site hetero-association model): -0.77 kcal/mol | Delta G, single site (1:1) (Pyk2-FAT [6]; single site hetero-association model, T = 277.149994K, RT = 0.551kcal/mol): -7.52 kcal/mol | Delta G, first binding site (1:2) (Pyk2-FAT [6]; two site hetero-association model, first site, T = 277.149994K, RT = 0.551kcal/mol): -7.47 kcal/mol | Delta G, second binding site (both occupied) (Pyk2-FAT [6]; two site hetero-association model, second site, T = 277.149994K, RT = 0.551kcal/mol): -6.70 kcal/mol | Kd (Pyk2-FAT [6]; read-out: KAB (first site), 1:2 stoichiometry): 1290 ± 90 nM | Kd (Pyk2-FAT [6]; read-out: KABB (second site), 1:2 stoichiometry): 5180 ± 360 nM | affinity preference for H2/H3 site over H1/H4 site of Pyk2-FAT (Pyk2-FAT [1]; from ITC and AUC studies): 5 fold

B1
Kd [7]: 1800 ± 100 nM | Kd [8]: 400 nM

B2: Pyk2-FAT: FAT domain of human Pyk2 (residues 871–1005), N-terminal His6-tag (protein)
chain: ANLDRTDDLVYLNVMELVRAVLELKNELCQLPPEGYVVVVKNVGLTLRKLIGSVDDLLPSLPSSSRTEIEGTQKLLNKDLAELINKMRLAQQNAVTSLSEECKRQMLTASHTLAVDAKNLLDAVDQAKVLANLAH
modifications: left off: His6, N-terminal, state not stated
percentage protein amount in c(s) peak [9]: 99% | f/f0 (weight-average frictional ratio) [9]: 1.34

B3: paxillin^212–282: paxillin construct LD3–LD4 (protein)
chain: EDVRPSVESLLDELESSVPSPVPAITVSQGEVSSPQRVNASQQQTRISASSATRELDELMASLSDFKFMAQGK
binding to Pyk2-FAT (qualitative, ITC) (Pyk2-FAT [1]): two-site sequential binding model

B4
dH [10]: -5 ± 0.1 kcal/mol | stoichiometry N [10]: 1.2

B5: paxillin^133–290: chicken paxillin residues 133–290, truncated construct comprising LD motifs 2, 3 and 4, N-terminal His-tag (protein)
chain: MTSTSLGSNLSELDRLLLELNAVQHNPPSGFSADEVSRSPSLPNVTGPHYVIPESSSSAGGKAAPPTKEKPKRNGGRGIEDVRPSVESLLDELESSVPSPVPAITVSQGEVSSPQRVNASQQQTRISASSATRELDELMASLSDFKFMAQGKAGGSSS
modifications: left off: His-tag, N-terminal, kept
binding sites / site preference on Pyk2-FAT by NMR (Pyk2-FAT [2]): binding preference for H2/H3 | effect of unlabeled Pyk2-FAT on resonances of 15N-labeled ligand (Pyk2-FAT [11]): several peaks from the LD2 and LD4 regions disappeared beyond detection | increase of binding affinity for FAK FAT relative to LD2 or LD4 peptides alone (FAK-FAT; similar paxillin^133–290 construct, ref [35]): 10 fold | oligomerization state of unbound protein [9]: appears to form some soluble associated species (oligomers) of undetermined stoichiometry’s, but the main species appears to be a monomer | percentage protein amount in c(s) peak [9]: 48% | f/f0 (weight-average frictional ratio) [9]: 1.70 | f/f0 (weight-average frictional ratio) ([9]; listed as paxillin): 1.7 | apparent molecular mass of the 1:1 complex ([9]; theoretical 33,706 Da): 30.20 kDa

B6: paxillin^133–242: paxillin construct LD2–LD3 (protein)
chain: MTSTSLGSNLSELDRLLLELNAVQHNPPSGFSADEVSRSPSLPNVTGPHYVIPESSSSAGGKAAPPTKEKPKRNGGRGIEDVRPSVESLLDELESSVPSPVPAITVSQGE
binding to Pyk2-FAT (qualitative, ITC) (Pyk2-FAT [1]): two-site sequential binding model

SATRELDELMASLSDFK (peptide, UniProt P49024 262-278, looked up) [paxillin LD4 peptide (chicken paxillin residues 262-278)]
dH, first site [10]: -2.8 ± 0.2 kcal/mol | dH, second site [10]: 0.9 ± 0.3 kcal/mol | Kd [12]: 1170 nM

GSNLSELDRLLLELNAVQHNPPSGF (peptide, UniProt P49024 139-163, looked up) [paxillin LD2 peptide (chicken paxillin residues 139-163)]
dH, first site [10]: -2.4 ± 0.1 kcal/mol | dH, second site [10]: 0.3 ± 0.1 kcal/mol

GSNLSELDRLLLELNAVC(MTSL)HNPPSGF (peptide, UniProt P49024 139-163, looked up) [spin-labeled LD2 (Q156C) peptide]
binding result [13]: binds
